Results: ChEMBL document CHEMBL4304834, “3-Amino-chromanes and Tetrahydroquinolines as Selective 5-HT2B, 5-HT7, or σ1 Receptor Ligands” (ACS Med Chem Lett, 2019)

Assays:
[1] = Displacement of [3H]-Flunitrazepam from BZP receptor in rat brain after 90 mins by microbeta scintillation counting method; type: tissue-based
In short: (§1)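 Radioligand binding run by the NIMH Psychoactive Drug Screening Program. Otherwise Ki comes from sigmoidal curve fits of triplicate measurements in a single experiment, or is averaged over repeated experiments each run in triplicate.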

[2] = molecular target: Sigma intracellular receptor 2 (Homo sapiens, UniProt Q5BJF2); assay: Displacement of […] from human recombinant sigma2 receptor expressed in HEKT cells at 10 uM after 90 mins by microbeta scintillation counting method relative to control; type: cell-based
Chain of Sigma intracellular receptor 2 (Q5BJF2 whole entry): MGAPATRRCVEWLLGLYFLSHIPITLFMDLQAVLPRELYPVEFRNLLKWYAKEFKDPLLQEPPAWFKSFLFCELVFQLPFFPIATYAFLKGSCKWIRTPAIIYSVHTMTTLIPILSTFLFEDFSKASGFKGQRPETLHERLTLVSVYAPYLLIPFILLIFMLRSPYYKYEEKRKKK
In short: (§2)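 Radioligand binding run by the NIMH Psychoactive Drug Screening Program. […] Otherwise Ki comes from sigmoidal curve fits of triplicate measurements in a single experiment, or is averaged over repeated experiments each run in triplicate.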

[3] = molecular target: 5-hydroxytryptamine receptor 6 (Homo sapiens, UniProt P50406); assay: Displacement of [3H]-LSD from human recombinant 5-HT6 receptor expressed in stable HEK cells at 10 uM after 90 mins by microbeta scintillation counting method relative to control; type: cell-based; in short: as §2
Chain of 5-hydroxytryptamine receptor 6 (P50406 whole entry): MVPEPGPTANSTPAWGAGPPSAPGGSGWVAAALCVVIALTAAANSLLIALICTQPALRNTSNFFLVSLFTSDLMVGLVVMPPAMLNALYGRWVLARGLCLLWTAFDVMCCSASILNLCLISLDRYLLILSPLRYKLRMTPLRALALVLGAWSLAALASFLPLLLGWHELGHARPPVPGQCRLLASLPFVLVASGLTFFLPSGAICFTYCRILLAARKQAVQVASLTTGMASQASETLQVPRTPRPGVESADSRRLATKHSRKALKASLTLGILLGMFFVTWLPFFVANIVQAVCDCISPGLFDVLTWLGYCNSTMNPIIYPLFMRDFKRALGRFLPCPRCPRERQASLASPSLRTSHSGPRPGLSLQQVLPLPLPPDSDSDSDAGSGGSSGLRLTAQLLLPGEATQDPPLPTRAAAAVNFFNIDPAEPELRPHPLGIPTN

D(3) dopamine receptor = D(3) dopamine receptor (Homo sapiens, UniProt P35462); assay: Displacement of [3H]-N-methylspiperone from human recombinant dopamine D3 receptor expressed in HEKT cells at 10 uM after 90 mins by microbeta scintillation counting method relative to control; type: cell-based; in short: as §2
Chain of D(3) dopamine receptor (P35462 whole entry): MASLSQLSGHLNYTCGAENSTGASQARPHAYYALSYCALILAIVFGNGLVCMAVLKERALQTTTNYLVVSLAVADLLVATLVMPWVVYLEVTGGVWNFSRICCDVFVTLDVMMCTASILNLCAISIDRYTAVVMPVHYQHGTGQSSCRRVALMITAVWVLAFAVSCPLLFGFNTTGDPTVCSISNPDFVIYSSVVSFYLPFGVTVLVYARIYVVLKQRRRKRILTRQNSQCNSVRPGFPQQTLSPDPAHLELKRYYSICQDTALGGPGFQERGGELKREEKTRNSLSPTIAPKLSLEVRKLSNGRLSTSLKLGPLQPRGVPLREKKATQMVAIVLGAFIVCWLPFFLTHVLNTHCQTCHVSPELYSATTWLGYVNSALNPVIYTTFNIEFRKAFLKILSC

[4] = Displacement of [3H]-PK11195 from PBR receptor in rat brain after 90 mins by microbeta scintillation counting method; type: tissue-based; in short: as §1
Histamine H2 receptor = Histamine H2 receptor (Homo sapiens, UniProt P25021); assay: Displacement of [125I]-Iodoaminopotentidine from human recombinant histamine H2 receptor expressed in stable HEK cells after 90 mins by microbeta scintillation counting method; type: cell-based; in short: as §2
Chain of Histamine H2 receptor (P25021 whole entry): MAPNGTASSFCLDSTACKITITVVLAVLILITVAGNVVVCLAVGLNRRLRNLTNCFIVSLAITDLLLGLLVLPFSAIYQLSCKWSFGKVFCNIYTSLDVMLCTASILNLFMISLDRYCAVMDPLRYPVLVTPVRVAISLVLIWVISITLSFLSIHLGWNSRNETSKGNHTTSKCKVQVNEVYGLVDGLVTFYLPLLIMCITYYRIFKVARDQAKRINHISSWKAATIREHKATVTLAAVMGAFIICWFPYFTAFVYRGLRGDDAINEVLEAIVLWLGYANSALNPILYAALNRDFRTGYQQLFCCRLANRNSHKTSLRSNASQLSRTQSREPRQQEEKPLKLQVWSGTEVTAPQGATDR

[5] = molecular target: 5-hydroxytryptamine receptor 2B (Homo sapiens, UniProt P41595); assay: Displacement of [3H]-LSD from human recombinant 5-HT2B receptor stably expressed in HEK cells after 90 mins by microbeta scintillation counting method; type: cell-based; conditions: read-out: pKi (converted)
Chain of 5-hydroxytryptamine receptor 2B (P41595 whole entry): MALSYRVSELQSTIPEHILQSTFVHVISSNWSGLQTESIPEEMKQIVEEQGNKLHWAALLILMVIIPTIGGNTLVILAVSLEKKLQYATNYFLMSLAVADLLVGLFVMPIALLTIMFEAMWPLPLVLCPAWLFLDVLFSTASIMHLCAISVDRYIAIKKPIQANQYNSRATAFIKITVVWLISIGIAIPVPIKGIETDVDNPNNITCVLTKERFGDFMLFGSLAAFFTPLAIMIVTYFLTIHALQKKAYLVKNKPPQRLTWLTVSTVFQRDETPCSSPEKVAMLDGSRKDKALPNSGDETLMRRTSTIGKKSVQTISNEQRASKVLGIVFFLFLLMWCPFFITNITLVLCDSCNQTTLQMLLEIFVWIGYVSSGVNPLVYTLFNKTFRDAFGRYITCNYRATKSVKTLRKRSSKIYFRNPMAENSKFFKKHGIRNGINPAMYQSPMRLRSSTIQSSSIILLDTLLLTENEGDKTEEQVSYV
In short: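 Run by NIMH Psychoactive Drug Screening Program. Otherwise, competition binding curves are generated and pKi is taken from a sigmoidal curve fit. Data are either triplicate measurements within one experiment, with the error from the fit, or the mean of repeated experiments, each run in triplicate.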

Histamine H4 receptor = Histamine H4 receptor (Homo sapiens, UniProt Q9H3N8); assay: Displacement of [3H]-Histamine from human recombinant histamine H4 receptor expressed in HEKT cells after 90 mins by microbeta scintillation counting method; type: cell-based; in short: as §2
Chain of Histamine H4 receptor (Q9H3N8 whole entry): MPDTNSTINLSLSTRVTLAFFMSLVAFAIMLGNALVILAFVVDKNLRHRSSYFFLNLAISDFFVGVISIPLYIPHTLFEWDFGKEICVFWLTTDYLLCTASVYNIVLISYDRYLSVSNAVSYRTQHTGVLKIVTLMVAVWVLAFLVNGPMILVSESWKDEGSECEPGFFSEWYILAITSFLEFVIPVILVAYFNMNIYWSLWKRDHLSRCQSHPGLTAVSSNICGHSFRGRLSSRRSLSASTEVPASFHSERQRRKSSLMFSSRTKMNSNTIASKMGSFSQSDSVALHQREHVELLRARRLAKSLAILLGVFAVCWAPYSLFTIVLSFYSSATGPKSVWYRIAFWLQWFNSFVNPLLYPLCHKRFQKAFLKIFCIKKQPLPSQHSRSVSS

[6] = molecular target: GABA-A receptor; anion channel (Rattus norvegicus) (UniProt O09028+P15431+P18506+P18508+P19969+P20236+P23574+P23576+P28471+P28473+P30191+P62813+P63079+P63138+Q91ZM7+Q9ES14); assay: Displacement of [3H]-Muscimol from GABAA receptor in rat brain at 10 uM incubated for 90 mins by microbeta scintillation counting method relative to control; type: tissue-based; in short: as §2
[7] = molecular target: T1, Muscarinic acetylcholine receptor M2 (Homo sapiens) (UniProt P08172); assay: Displacement of [3H]-QNB/[3H]-NMS from human recombinant Muscarinic acetylcholine M2 receptor expressed in stable CHO cells at 10 uM after 90 mins by microbeta scintillation counting method relative to control; type: cell-based
T1 sequence (whole entry): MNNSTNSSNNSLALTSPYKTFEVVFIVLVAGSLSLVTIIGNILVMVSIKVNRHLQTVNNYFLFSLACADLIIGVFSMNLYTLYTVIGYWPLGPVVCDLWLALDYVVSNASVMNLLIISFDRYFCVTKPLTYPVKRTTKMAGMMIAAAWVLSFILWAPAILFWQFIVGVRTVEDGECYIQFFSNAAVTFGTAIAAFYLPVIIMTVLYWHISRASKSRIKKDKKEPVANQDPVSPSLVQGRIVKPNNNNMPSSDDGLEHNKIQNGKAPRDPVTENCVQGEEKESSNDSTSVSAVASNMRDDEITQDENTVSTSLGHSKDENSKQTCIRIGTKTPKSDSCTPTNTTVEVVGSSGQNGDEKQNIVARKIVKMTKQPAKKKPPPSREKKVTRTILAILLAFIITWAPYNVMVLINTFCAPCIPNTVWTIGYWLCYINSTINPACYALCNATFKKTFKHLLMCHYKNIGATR

[8] = molecular target: T2, Muscarinic acetylcholine receptor M1 (Homo sapiens, UniProt P11229); assay: Displacement of [3H]-QNB/[3H]-NMS from human recombinant Muscarinic acetylcholine M1 receptor expressed in stable CHO cells after 90 mins by microbeta scintillation counting method; type: cell-based
T2 sequence (P11229 whole entry): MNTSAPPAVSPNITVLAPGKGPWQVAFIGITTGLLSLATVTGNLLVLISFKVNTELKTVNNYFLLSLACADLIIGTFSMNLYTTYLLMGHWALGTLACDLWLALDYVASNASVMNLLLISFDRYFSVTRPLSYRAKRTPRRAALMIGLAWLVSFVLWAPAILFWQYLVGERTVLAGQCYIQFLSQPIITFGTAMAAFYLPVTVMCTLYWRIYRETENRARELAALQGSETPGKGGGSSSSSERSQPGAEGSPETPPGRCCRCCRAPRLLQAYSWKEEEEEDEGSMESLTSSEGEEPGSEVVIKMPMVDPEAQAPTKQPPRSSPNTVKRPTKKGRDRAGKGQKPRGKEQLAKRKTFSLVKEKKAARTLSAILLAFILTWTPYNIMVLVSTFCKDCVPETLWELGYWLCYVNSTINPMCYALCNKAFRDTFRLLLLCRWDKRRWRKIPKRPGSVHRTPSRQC
In short: (§3)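 Radioligand binding was run by the NIMH Psychoactive Drug Screening Program. Compounds were first screened at 10 μM. Those giving ≥50% binding were taken to full competition curves. Ki is reported as pKi from a sigmoidal curve fit of triplicate measurements in a single experiment; the error is the curve-fit error.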

[9] = molecular target: T3, Alpha-2A adrenergic receptor (Homo sapiens, UniProt P08913); assay: Displacement of [3H]-Rauwolscine from human recombinant adrenergic Alpha2A receptor expressed in stable MDCK cells after 90 mins by microbeta scintillation counting method; type: cell-based; in short: as §3
T3 sequence (P08913 whole entry): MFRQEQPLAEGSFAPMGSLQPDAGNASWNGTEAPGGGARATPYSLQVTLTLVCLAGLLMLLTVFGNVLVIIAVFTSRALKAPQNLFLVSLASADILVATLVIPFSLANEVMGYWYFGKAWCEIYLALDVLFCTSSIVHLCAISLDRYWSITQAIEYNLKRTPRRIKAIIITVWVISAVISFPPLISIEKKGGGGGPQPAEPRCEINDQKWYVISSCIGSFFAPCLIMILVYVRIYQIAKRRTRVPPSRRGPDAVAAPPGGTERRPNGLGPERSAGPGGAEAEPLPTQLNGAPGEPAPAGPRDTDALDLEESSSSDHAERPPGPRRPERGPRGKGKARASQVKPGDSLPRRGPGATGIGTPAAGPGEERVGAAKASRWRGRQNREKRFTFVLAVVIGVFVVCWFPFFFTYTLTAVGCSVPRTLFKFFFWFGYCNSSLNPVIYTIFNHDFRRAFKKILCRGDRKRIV

[10] = molecular target: 5-hydroxytryptamine receptor 2A (Homo sapiens, UniProt P28223); assay: Displacement of [3H]-Ketanserin from human recombinant 5-HT2A receptor transiently expressed in HEKT cells after 90 mins by microbeta scintillation counting method; type: cell-based; in short: as §2
Chain of 5-hydroxytryptamine receptor 2A (P28223 whole entry): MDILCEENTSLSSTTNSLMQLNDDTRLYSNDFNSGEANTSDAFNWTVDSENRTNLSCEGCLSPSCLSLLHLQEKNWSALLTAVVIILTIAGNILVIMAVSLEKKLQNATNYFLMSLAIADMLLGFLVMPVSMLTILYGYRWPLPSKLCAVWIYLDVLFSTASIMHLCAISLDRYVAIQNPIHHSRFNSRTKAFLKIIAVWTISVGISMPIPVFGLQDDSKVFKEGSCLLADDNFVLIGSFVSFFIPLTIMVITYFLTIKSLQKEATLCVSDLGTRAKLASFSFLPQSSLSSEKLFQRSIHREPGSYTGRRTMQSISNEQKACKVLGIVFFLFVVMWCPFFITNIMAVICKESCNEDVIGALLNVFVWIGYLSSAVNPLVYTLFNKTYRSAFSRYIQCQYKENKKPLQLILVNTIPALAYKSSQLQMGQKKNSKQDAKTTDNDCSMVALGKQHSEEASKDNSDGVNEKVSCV

Work on `COc1cc(OC)c2c(c1)OC[C@@]1(C)NCC[C@@H]21` (racemic) yielded a pKi [1] of 5.2, an inhibition [2] of less than 50% and an inhibition [3] of less than 50%. It also gave an inhibition (D(3) dopamine receptor) of less than 50%, a pKi [4] of less than 5 and a Ki (Histamine H2 receptor) greater than 10 µM. It also gave a Ki [5] of 0.251 µM, a Ki (Histamine H4 receptor) greater than 10 µM and an inhibition [6] of less than 50%. For the same compound, the inhibition [7] was less than 50% and the Ki [8] was greater than 10 µM.

In the case of `C[C@@]12CN(c3ccccc3)c3ccccc3[C@@H]1CCN2` (racemic), the Ki (Histamine H2 receptor) is reported as 2 µM, the Ki (Histamine H4 receptor) is reported as greater than 10 µM and the Ki [8] is reported as greater than 10 µM.

Work on `CC[C@H]1c2cc(OC)ccc2CC[C@@]1(C)N` (racemic) yielded a pKi [1] of 5.8, an inhibition [2] of less than 50% and an inhibition [3] of less than 50%. The inhibition (D(3) dopamine receptor) was less than 50%, the pKi [4] was less than 5 and the Ki [9] was 6.31 µM. The Ki (Histamine H2 receptor) was greater than 10 µM, the Ki [5] was 0.145 µM and the Ki (Histamine H4 receptor) was greater than 10 µM. For the same compound, the inhibition [6] was less than 50%, the Ki [10] was greater than 10 µM and the inhibition [7] was less than 50%. It also gave a Ki [8] greater than 10 µM.

`CC[C@H]1c2cc(C)ccc2OC[C@@]1(C)N` (racemic) showed a pKi [1] of less than 5, an inhibition [2] of less than 50% and an inhibition [3] of less than 50%. For the same compound, the inhibition (D(3) dopamine receptor) was less than 50%, the pKi [4] was less than 5 and the Ki [9] was greater than 10 µM. The Ki (Histamine H2 receptor) was greater than 10 µM, the Ki [5] was 0.178 µM and the Ki (Histamine H4 receptor) was greater than 10 µM. It also gave an inhibition [6] of less than 50%, a Ki [10] greater than 10 µM and an inhibition [7] of less than 50%. The Ki [8] was greater than 10 µM.

`CC[C@H]1c2ccccc2N(c2ccccc2)C[C@@]1(C)N` (racemic) showed a Ki [9] of 0.398 µM, a Ki (Histamine H2 receptor) greater than 10 µM and a Ki [5] of 0.794 µM. For the same compound, the Ki (Histamine H4 receptor) was greater than 10 µM, the Ki [10] was greater than 10 µM and the Ki [8] was greater than 10 µM.
